21 molecules from ChEMBL document CHEMBL1148164, “Cytotoxicity of artemisinin-related endoperoxides to Ehrlich ascites tumor cells” (J Nat Prod, 1993) can be followed below.

The nature of experiment [1]: Cytotoxicity against mouse EAC after 3 days by MTT assay. In kind it is functional, cell-based. Conditions: Ehrlich, 72 h. Put shortly: (§1)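 Exponentially growing EAT cells (>95% trypan-blue viable; RPMI 1640, 10% heat-inactivated FCS) at 400 cells/well were exposed to compounds for 2 h at 37°, 5% CO2 (final DMSO 0.25%). Cells were washed 3×, then grown 3 days. MTT (5 mg/ml in PBS) was added for 3 h 45 min, formazan was dissolved in DMSO, and A520 was read. Survival is relative to untreated, medium-blank corrected. Three separate experiments.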
(In general: Formazan colour is commonly taken as a measure of viable cells.)

Experiment [2] is described as follows: Cell cycle arrest in mouse EAC assessed as accumulation at S phase by FACS analysis. The settings on record: Ehrlich. Type of experiment: functional, cell-based. More on the design: concentration or dose not given beside the values.
Experiment [3] is described as follows: Cytotoxicity against mouse EAC at >125 uM after 3 days by MTT assay. Type of experiment: functional, Ehrlich. An outline of the steps: as §1
Experiment [4] can be described thus: Cytotoxicity against mouse EAC at >175 uM after 3 days by MTT assay. In kind it is functional, Ehrlich. Put shortly: as §1
A short description of experiment [5]: Cytotoxicity against mouse EAC at >500 uM after 3 days by MTT assay. Type of experiment: functional, Ehrlich. An outline of the steps: as §1
A short description of experiment [6]: Cytotoxicity against mouse EAC at >50 uM after 3 days by MTT assay. In kind it is functional, Ehrlich. Put shortly:
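EAT cells grown in suspension in RPMI 1640 with 10% heat-inactivated FCS, streptomycin and penicillin, 37°, 5% CO2; exponential cells, viability >95%. 400 cells/well exposed 2 h at 37° (final DMSO 0.25%), washed 3×, regrown 3 days. MTT 3 h 45 min, formazan in DMSO, A520; survival versus untreated controls. Triplicate separate experiments, mean ± SD.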

In general, IC50 refers to the point on the concentration scale where inhibition reaches its midpoint. A word on the IC80: it is the concentration at which the effect reaches the 80% level. As to `COc1cccc2c1C(=O)c1c(O)c3c(c(O)c1C2=O)C[C@@](O)(C(=O)CO)C[C@@H]3O[C@H]1C[C@H](N)[C@H](O)[C@H](C)O1` [DOXORUBICIN], in experiment [1], inhibition was half-maximal at 0.35 µM (IC50) and the 80% effect level (IC80) was put at 1 µM.
For `C[C@@H]1CC[C@H]2[C@@H](C)C(=O)O[C@@H]3O[C@@]4(C)CC[C@@H]1[C@]32OO4` [ARTEMISININ], in experiment [2], the Activity is 63%. In experiment [1], the IC50 amounted to 29.8 µM and the IC80 stood at 346 µM.
In the case of `CC1=CO[C@@H]2O[C@]3(C)CC[C@H]4[C@H](C)CC[C@@H]1[C@@]24OO3` [ANHYDRODIHYDROARTEMISININ], in experiment [1], half-maximal inhibition (IC50) was put at 29.2 µM and the 80% effect level (IC80) was put at 207 µM.
In experiment [1], `C=C1C(=O)O[C@@H]2/C=C(\C)CC/C=C(/C)C[C@@H](OC(=O)/C(=C/CO)CO)[C@@H]12` [EUPATORIOPICRIN] came in with an IC50 of 5.7 µM and an IC80 of 13.4 µM.
On the same counts, the results for `C=C1C(=O)O[C@@H]2O[C@@]3(C)CC[C@H]4[C@H](C)CC[C@@H]1[C@@]24OO3` [ARTEMISITENE] are 6.8 µM and 16 µM.
As to `C[C@H]1[C@@H](OCc2ccc(C(=O)O)cc2)O[C@@H]2O[C@]3(C)CC[C@H]4[C@H](C)CC[C@@H]1[C@@]24OO3` [SODIUMARTELINATE], the Activity in experiment [2] was determined as 63%. In experiment [1], the IC50 was found to be 12.2 µM and the IC80 amounted to 47.9 µM.
In experiment [1], `C=C1[C@@H](OO)O[C@@H]2O[C@]3(C)CC[C@H]4[C@H](C)CC[C@@H]1[C@@]24OO3` [HYDROPEROXYARTEMISITENE] gave an IC50 of 37.8 µM and an IC80 of 59.2 µM.
As to `CO[C@H]1O[C@@H]2O[C@@]3(C)CC[C@H]4[C@H](C)CC[C@@H]([C@H]1C)[C@@]24OO3` [ARTEMETHER], in experiment [2], the Activity was determined as 63%. In experiment [1], this molecule displayed an IC50 of 14.3 µM and an IC80 of more than 125 µM. In experiment [3], the Activity is listed as 26.7%.
Consider `CC(=O)[C@@H]1CC[C@@H](C)[C@@H]2CC[C@@]3(C)OO[C@@]12C(=O)O3`, for which, in experiment [1], the IC50 is more than 175 µM and the IC80 is more than 175 µM. The same molecule displayed an Activity in experiment [4] of 98.1%.
Take `CC(C)C12C=CC(C)(CC1)OO2` (stereo not drawn) [ASCARIDOLE]: in experiment [1], the IC50 is more than 500 µM and the IC80 was more than 500 µM. In addition, in experiment [5], the Activity is listed as 74.8%.
`C=C(C(=O)O)[C@@H]1CC[C@@H](C)[C@@H]2CCC(C)=C[C@@H]21` [ARTEMISINIC ACID]: in experiment [1], the IC50 is more than 175 µM and the IC80 is more than 175 µM. The same molecule showed an Activity in experiment [4] of 100%.
`CCO[C@H]1O[C@@H]2O[C@@]3(C)CC[C@H]4[C@H](C)CC[C@@H]([C@H]1C)[C@@]24OO3` [ARTEMOTIL]: the Activity in experiment [2] is 63%. In experiment [1], this molecule showed an IC50 of 13.1 µM and an IC80 of 212 µM.
As for `C=C1C(=O)O[C@@]23[C@H]1CC[C@@H](C)[C@@H]2CC[C@@]1(C)O[C@@H]31` [ARTEANNUIN B], in experiment [1], the midpoint of inhibition, the IC50, lay at 47 µM and the IC80 was more than 50 µM. The Activity in experiment [6] came to 44.8%.
In experiment [1], `CC(=O)[C@@H]1CC[C@@H](C)[C@@H]2CC[C@@]3(C)OO[C@@]12[C@H](OC=O)O3` came in with an IC50 of 91 µM and an IC80 of 156 µM.
The like results for `C=C1[C@@H](OOCC)O[C@@H]2O[C@]3(C)CC[C@H]4[C@H](C)CC[C@@H]1[C@@]24OO3` [ETHYLPEROXYARTEMISITENE] were, in that order, 11.5 µM and 38.3 µM.
`C[C@@H]1CC[C@@H]2[C@]34OO[C@@](C)(CC[C@@H]13)O[C@H]4OC(=O)[C@@]2(C)O`: in experiment [1], the IC50 is more than 125 µM and the IC80 was more than 125 µM. The Activity in experiment [3] came to 98.8%.
In experiment [1], `C[C@@H]1CC[C@@H]2[C@]34OO[C@](C)(CC[C@@H]13)O[C@H]4OC(=O)[C@]2(C)O` had an IC50 of 48.7 µM and an IC80 of 125 µM.
With `C[C@@H]1[C@H](OCc2ccc(C(=O)O)cc2)O[C@@H]2O[C@@]3(C)CC[C@@H]4[C@@H](C)CC[C@@H]1[C@]24OO3` [ARTELINIC ACID], the Activity in experiment [2] amounted to 63%. Moreover, in experiment [1], 16.1 µM corresponded to half-maximal inhibition (IC50) and the IC80 is 103 µM.
With `C[C@H]1[C@H](OC(=O)CCC(=O)O)O[C@@H]2O[C@@]3(C)CC[C@H]4[C@H](C)CC[C@@H]1[C@@]24OO3` [SODIUM ARESUNATE], in experiment [1], the IC50 turned out to be 19.9 µM and the 80% effect level (IC80) was put at 53.6 µM.
The like results for `C[C@H]1[C@@H](O)O[C@@H]2O[C@@]3(C)CC[C@H]4[C@H](C)CC[C@@H]1[C@@]24OO3` [ARTENIMOL] were, in that order, 83.4 µM and 233 µM.
In experiment [1], `C[C@H]1[C@H](O[C@@H]2O[C@@H]3O[C@@]4(C)CC[C@H]5[C@H](C)CC[C@@H]([C@H]2C)[C@@]35OO4)O[C@@H]2O[C@@]3(C)CC[C@H]4[C@H](C)CC[C@@H]1[C@@]24OO3` registered an IC50 of 1.4 µM and an IC80 of 2.4 µM.
